From paper PMC3755765 (ChemMedChem, 2013)
In brackets after ≈: the same amount, converted by molar mass. Several values for one entry are separate records, joined by “and”; a condition that tells them apart may be missing. Identical values can stand only once. Entries after “also recorded” stand apart in the source; their conditions may differ. Like-named read-outs stand apart in the source and are kept apart here.

Tests used:
T. gondii tachyzoites = test: Parasite tissue culture assay: inhibition of T. gondii tachyzoites in HFF; type: cell-based, Toxoplasma gondii; conditions: for MIC50 / IC50: Toxoplasma gondii; for Activity in the parasite-based assay: T. gondii tachyzoites
TgENR = molecular target: T1, TgENR (Toxoplasma gondii, UniProt Q6UCJ9); test: TgENR enzyme assay; type: biochemical; conditions: for inhibition at 1 µM: read-out: Cpd. conc. [1 μM]/% Inh.: percentage of inhibition of TgENR; for Activity in the enzyme-based assay: purified TgENR
T1 sequence (Q6UCJ9 28-417): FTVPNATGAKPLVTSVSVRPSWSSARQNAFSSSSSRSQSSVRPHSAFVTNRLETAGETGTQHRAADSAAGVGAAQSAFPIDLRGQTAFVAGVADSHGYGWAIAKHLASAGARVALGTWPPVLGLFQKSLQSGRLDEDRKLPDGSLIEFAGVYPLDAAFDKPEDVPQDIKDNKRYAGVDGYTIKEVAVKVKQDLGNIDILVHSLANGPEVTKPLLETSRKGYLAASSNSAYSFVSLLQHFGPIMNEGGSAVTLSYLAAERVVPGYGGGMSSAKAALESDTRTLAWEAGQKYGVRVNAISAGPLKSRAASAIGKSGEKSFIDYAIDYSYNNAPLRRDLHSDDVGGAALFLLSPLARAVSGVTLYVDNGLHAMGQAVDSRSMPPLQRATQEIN

T. gondii = T. gondii mouse infection model; type: in vivo; conditions: mice; for Effect on parasite burden compared to triclosan (Xenogen camera images): 10mg/ml; for Effect on parasite growth in vivo: 50mg/kg (results not shown)
[1] = Intrinsic clearance in human cryopreserved hepatocytes; type: in vitro ADME; conditions: human
[2] = system: human cryopreserved hepatocytes; test: as above; type: in vitro ADME
[3] = Intrinsic clearance in human liver microsomes; type: in vitro ADME
Toxicity in mice = type: in vivo
[4] = Experimental Caco-2 permeability; conditions: human, Caco-2
[5] = system: Human Foreskin Fibroblasts (HFF); test: Toxicity for host cells; conditions: for Parasite tissue culture assay HFF (HFF toxicity): human foreskin fibroblasts, highest concentration tested 10 μM
[6] = system: P. falciparum strain D6 (CDC/Sierra Leone); test: Malaria SYBR Green I-based fluorescence assay, strain D6; type: cell-based; conditions: Plasmodium falciparum, D6, 72 h, read-out: SYBR Green D6 IC50
In short: (§1)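 Late-ring or early-trophozoite parasites at 0.3% starting parasitemia and 2% hematocrit were added to plates predosed with quadruplicate 12-point two-fold dilutions in DMSO (final […]), with mefloquine as reference. Plates were incubated 72 h at 37°C under 5% CO2/5% O2/90% N2, lysed with Tris/EDTA/Triton X/saponin buffer with SYBR Green I (final 10x), kept dark 24 h at RT, and read as RFU. A chloroquine batch control at 2000 ng/ml validated each run.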

[7] = system: P. falciparum strain TM91C235 (WRAIR, Thailand, chloroquine resistant); test: Malaria SYBR Green I-based fluorescence assay, strain TM91C235; type: cell-based; conditions: Plasmodium falciparum, 72 h, read-out: SYBR Green C235 IC50
In short: as §1

Caco-2 = test: Experimental Caco-2 permeability; conditions: experimental, Contract Research Organization
in vitro = conditions: human, Caco-2
[8] = 72 h, read-out: Parasite tissue culture assay MIC50
[9] = 75 mg/kg, day 5 after infection, 75 mg/kg

Row | Structure (SMILES) | MIC50 (T. gondii tachyzoites; [8]) [µM] | inhibition at 1 µM (TgENR) [%] | Effect on parasite burden in vivo (T. gondii; 10 mg/kg) | Parasite tissue culture assay HFF (HFF toxicity) [5] [µM] | Activity in the parasite-based assay (T. gondii tachyzoites) | Activity in the enzyme-based assay (TgENR) | IC50 [6] | IC50 [7] | further results
1 | Oc1cc(Cl)ccc1Oc1ccc(Cn2ccnn2)cc1Cl [Compound 16c, 5-Chloro-2-[2-chloro-4-[(1H-1,2,3-triazol-1-yl)methyl]phenoxy]phenol] | 0.25 (≈ 0.084 µg/mL) | 91 | neither of those analogs reduced the parasite burden; also recorded: no effect | >10 | – | – | – | – | IC50 (T. gondii tachyzoites; read-out: IC50 (MIC50) against Toxoplasma gondii tachyzoites): 250 nM; Effect on parasite burden compared to triclosan (Xenogen camera images) (T. gondii): reduced effect; Effect on parasite growth in vivo (T. gondii): not evident; Effect on parasite burden in vivo (T. gondii; [9]): protected the mice by decreasing parasite burden; also recorded: effective in reducing parasite burden; half-life [1]: 29 min; Compound left unmetabolized ([2]; after 60 min): 20%; Compound remained intact ([2]; after 120 min): 5%; half-life [3]: > 60 min; Toxicity in mice relative to triclosan (fold less toxic) (Toxicity in mice): 10 fold; Papp [4]: 26.3 ×10⁻⁶ cm/s; Toxicity to the host cells [5]: without apparent toxicity to the host cells
2 | Cc1cc(CC(=O)NCc2ccc(Oc3ccc(Cl)cc3O)c(Cl)c2)on1 [Compound 37c, N-[3-Chloro-4-(4-chloro-2-hydroxyphenoxy)benzyl]-2-(3-methyl-1,2-oxazol-5-yl)acetamide] | > 10 | 96 | neither of those analogs reduced the parasite burden; also recorded: no effect | – | – | – | – | – | Effect on parasite burden compared to triclosan (Xenogen camera images) (T. gondii): reduced effect; Effect on parasite growth in vivo (T. gondii): not evident; Effect on parasite burden in vivo (T. gondii; [9]): protected the mice by decreasing parasite burden; also recorded: effective in reducing parasite burden; Toxicity in mice relative to triclosan (fold less toxic) (Toxicity in mice): 10 fold
3 | Oc1cc(CNC2CCCCC2)ccc1Oc1ccc(Cl)cc1Cl [Compound 39b, 5-[(Cyclohexylamino)methyl]-2-(2,4-dichlorophenoxy)phenol] | 4 (≈ 1.47 µg/mL) | 34 | – | >10 | activity comparable to or better than that of triclosan | completely inactive | 30 nM and 0.0119 µg/mL | 80 nM and 0.0276 µg/mL | –
4 | CCC(=O)c1ccc(Oc2ccc(Cl)cc2Cl)c(O)c1 [Compound 43a, 1-[4-(2,4-Dichlorophenoxy)-3-hydroxyphenyl]propan-1-one] | – | 85 | – | >10 | ineffective | only weak activity; also recorded: only weak inhibition | 2.75 µM and 0.857 µg/mL | > 2 µg/mL | IC50 (T. gondii tachyzoites; [8]): > 10000 nM
5 | O=C(c1ccccc1)c1ccc(Oc2ccc(Cl)cc2Cl)c(O)c1 [Compound 43b, [4-(2,4-Dichlorophenoxy)-3-hydroxyphenyl](phenyl)methanone] | > 10 | 78 | – | >10 | ineffective | only weak activity; also recorded: only weak inhibition | > 2 µg/mL | > 2 µg/mL | IC50 (TgENR): 750 nM
6 | Oc1cc(Cl)ccc1Oc1ccc(Cl)cc1Cl [Triclosan, triclosan, reference compound] | 3 (≈ 0.869 µg/mL) | 97 | effective; also recorded: demonstrated efficacy | > 10 | – | – | – | – | IC50 (T. gondii tachyzoites; [8]): 250 nM
7 | COc1cc2c(c(OC)c1OC)-c1ccc(OC)c(=O)cc1[C@@H](NC(C)=O)CC2 [colchicines, reference compound] | – | – | – | – | – | – | – | – | Caco-2 permeability (Caco-2): 0.1 ×10⁻⁶ cm/s
8 | CC(C)NCC(O)COc1cccc2ccccc12 (stereo not drawn) [propranolol] | – | – | – | – | – | – | – | – | Papp (in vitro): 51.1 ×10⁻⁶ cm/s
